# Experimental data of several laboratories.
# Each line is one published result; the experiments were not run side by side.
# Target: Serine/threonine-protein kinase ULK1 (ULK1, Homo sapiens, UniProt O75385)
# Sequence (O75385 1-1050, as in one of the studies): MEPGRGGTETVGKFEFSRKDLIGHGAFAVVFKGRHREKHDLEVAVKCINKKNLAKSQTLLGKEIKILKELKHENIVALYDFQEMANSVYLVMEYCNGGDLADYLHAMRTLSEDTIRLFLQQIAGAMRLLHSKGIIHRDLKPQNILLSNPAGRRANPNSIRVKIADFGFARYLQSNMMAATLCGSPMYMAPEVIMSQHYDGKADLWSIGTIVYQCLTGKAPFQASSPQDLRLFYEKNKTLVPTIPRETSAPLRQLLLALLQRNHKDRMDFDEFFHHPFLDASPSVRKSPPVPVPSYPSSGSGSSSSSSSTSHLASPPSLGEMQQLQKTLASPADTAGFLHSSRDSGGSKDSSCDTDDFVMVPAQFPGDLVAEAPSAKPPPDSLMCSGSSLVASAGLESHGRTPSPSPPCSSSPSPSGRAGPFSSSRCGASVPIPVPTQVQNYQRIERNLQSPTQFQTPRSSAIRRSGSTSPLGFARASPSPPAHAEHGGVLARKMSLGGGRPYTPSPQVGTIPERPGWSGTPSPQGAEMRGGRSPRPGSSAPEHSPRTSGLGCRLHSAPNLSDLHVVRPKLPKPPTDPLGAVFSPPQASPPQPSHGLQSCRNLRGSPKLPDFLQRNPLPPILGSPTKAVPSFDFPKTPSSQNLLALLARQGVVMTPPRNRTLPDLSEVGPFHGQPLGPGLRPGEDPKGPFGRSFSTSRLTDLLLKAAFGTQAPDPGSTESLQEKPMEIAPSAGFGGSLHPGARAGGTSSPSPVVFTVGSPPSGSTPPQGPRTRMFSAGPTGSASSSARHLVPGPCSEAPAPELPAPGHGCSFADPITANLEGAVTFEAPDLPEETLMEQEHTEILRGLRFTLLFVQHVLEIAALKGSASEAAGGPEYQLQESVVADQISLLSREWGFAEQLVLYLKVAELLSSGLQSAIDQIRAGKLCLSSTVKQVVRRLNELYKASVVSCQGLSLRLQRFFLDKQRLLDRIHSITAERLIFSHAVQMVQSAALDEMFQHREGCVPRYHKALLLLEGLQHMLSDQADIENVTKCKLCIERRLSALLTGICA
SMILES,effect on,action,technique,tested at,measurement,value
O=C(NCc1ncc(C(F)(F)F)cc1Cl)c1ccc2c(c1)C1(CCS(=O)(=O)CC1)[C@@H](C1CC1)N2S(=O)(=O)c1ccc(F)cc1,cell-free assay,,competition with immobilised ligand,1 µM,remaining binding,80%
C#Cc1cccc(Nc2ncnc3cc(OCCOC)c(OCCOC)cc23)c1,cell-free assay,,,0.5 µM,remaining signal,113%
COc1ccc(Nc2ncc(C(F)(F)F)c(NC3CC3)n2)cc1OC,thermal stability,,DSF,10 µM,ΔTm,9.5 °C
O=C(NCCCNc1ccnc(Nc2cccc(NC(=O)N3CCCC3)c2)n1)C1CCC1,enzyme activity,inhibitor,radiometric,1 µM,remaining activity,75%
Cc1cc(NC(=O)c2cccc3cc(-c4cccc5[nH]nc(N)c45)ccc23)ccc1F,enzyme activity,inhibitor,,0.1 µM,activity vs control,95%
O=C(Nc1cccc(Nc2ncc(Br)c(NCCc3cnc[nH]3)n2)c1)N1CCCC1,enzyme activity,inhibitor,radiometric,1 µM,remaining activity,6%
COc1cccc(CNC(=O)c2nc3scc(COCc4ccc(C(=O)O)cc4)c3c(=O)[nH]2)c1,cell-free assay,,competition with immobilised ligand,1 µM,remaining binding,74%
CCCCNc1ncc2c(-c3ccc(F)cc3)nn(C[C@H]3CC[C@H](N)CC3)c2n1,target engagement in cells,inhibitor,chemoproteomics,20 mM,inhibition,3.7%
N#CCCc1ccc2c(c1)-c1[nH]c3ccc([N+](=O)[O-])cc3c1CC(=O)N2,cell-free assay,,,0.5 µM,remaining signal,94.2%
C[C@@H](c1cccc(C#N)c1)n1cc(Cl)cc(C(N)=O)c1=N,cell-free assay,,competition with immobilised ligand,1 µM,remaining binding,72%
Cc1nn(CC(F)(F)F)cc1Nc1nccc(NCCc2cnc[nH]2)n1,enzyme activity,inhibitor,radiometric,1 µM,remaining activity,88%
CCC(=N\O)/C(C)=C/c1ccc(F)cc1,cell-free assay,,competition with immobilised ligand,1 µM,remaining binding,85%
Cc1nn(CC(F)(F)F)cc1Nc1ncc(C2CC2)c(NCc2ccc(S(N)(=O)=O)cc2)n1,enzyme activity,inhibitor,radiometric,1 µM,remaining activity,106%
CN1CC(Oc2cnc(C#N)cc2-c2ccn3nc(NC(=O)C4CC4)cc3c2)C1,enzyme activity,inhibitor,,1 µM,inhibition,-1%
NS(=O)(=O)c1ccc(CNc2nc(Nc3cccc(NC(=O)N4CCCC4)c3)ncc2Br)cc1,enzyme activity,inhibitor,radiometric,1 µM,remaining activity,66%
NS(=O)(=O)c1cc(NC(=O)C2(c3ccccc3Cl)CC2)ccc1Oc1cccc(Cl)c1,cell-free assay,,competition with immobilised ligand,1 µM,remaining binding,89%
FC(F)(F)Oc1cccc(-c2cnc3ccc(-c4ccncc4)nn23)c1,enzyme activity,inhibitor,radiometric,1 µM,activity vs control,114%
COc1ccc(COc2ccc(Cc3cnc(N)nc3N)cc2OC)cc1,cell-free assay,,,0.5 µM,remaining signal,99.7%
CS(=O)(=O)N1CCCC(NC(=O)[C@H](CCC2CCCCC2)NC(=O)c2ccc(CNc3ncnc4c3nnn4-c3ccccc3)cc2)C1 (stereo partly shown),cell-free assay,,competition with immobilised ligand,0.1 µM,remaining binding,100%
Cc1nn(CC(F)(F)F)cc1Nc1nccc(NCCCNC(=O)C2CCC2)n1,enzyme activity,inhibitor,radiometric,1 µM,remaining activity,96%
N#Cc1ccc(Nc2ccc3[nH]c(=O)[nH]c3c2)c(Cl)c1,cell-free assay,,competition with immobilised ligand,1 µM,remaining binding,81%
Cc1nn(CC(F)(F)F)cc1Nc1ncc(Br)c(NCCCNC(=O)C2CCC2)n1,enzyme activity,inhibitor,radiometric,1 µM,remaining activity,3%
